Source: publication PMC6824728 (International journal of pharmaceutics, 2019)

Columns and labels:
[1] = 20°C; ref Kim and Hsieh, 2001; Wu and Hopkins, 1999; cited from earlier work
[2] = ref Naguib et al., 2016; cited from earlier work
B16-F10 cells = test: In vitro cytotoxicity, MTT assay; format: cell-based, murine; settings: 48 h of incubation
In short: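 B16-F10 cells were grown in DMEM and seeded at 4,000 cells/well. After overnight attachment at 37°C, 5% CO2, they were exposed for 48 h to graded concentrations of free compound (DMSO stock diluted in medium) or SLN formulation (dispersed in medium). Drug-free SLNs, DMSO and medium served as controls. Survival was read by MTT.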

[3] = Tween 80-ethanol-water solution, room temperature; ref Naguib et al., 2016; cited from earlier work
M-Wnt cells = test: In vitro cytotoxicity, MTT assay; format: cell-based, murine; settings: 24 h of incubation
In short: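 M-Wnt cells were grown in RPMI 1640 plus 1% Glutamax and seeded at 1,000 cells/well. After overnight attachment at 37°C, 5% CO2, they were treated for 24 h with graded concentrations of free compound (DMSO stock diluted in medium) or SLN formulation (dispersed in medium). Drug-free SLN, DMSO and medium controls were included. Survival was read by MTT.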

B16-F10 tumor = test: Antitumor activity in mice with pre-established B16-F10 tumors; format: in vivo; settings: B16-F10 s.c. tumors, i.v. 50 mg/kg DHA-dFdC on days 7, 10, 13, 16
B16-F10 tumors = test: Histology; format: in vivo, C57BL/6 mice; settings: tumors collected day 17; i.v. 50 mg/kg DHA-dFdC x 4
In short: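 Female C57BL/6 mice (18–20 g, 6–8 weeks) received 5 × 10^5 B16-F10 cells s.c. in the right flank on day 0. They were randomized on day 7 and dosed i.v. every 3 days ×4 at 50 mg/kg. Free compound was given in Tween 80/ethanol/5% mannitol vehicle; SLNs were dispersed in 5% mannitol. Tumors were harvested day 17, formalin-fixed, embedded and H&E stained.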

| Compound | Critical micelle concentration [1] | Intrinsic solubility in water [2] | IC50 (B16-F10 cells) | Half-life of DHA-dFdC in solution [3] | IC50 (M-Wnt cells) | Tumor growth delay (B16-F10 tumor) | Tumor histology (H&E) (B16-F10 tumors) |
| --- | --- | --- | --- | --- | --- | --- | --- |
| Tween 20 | ~ 1 % (w/v) |  |  |  |  |  |  |
| CC/C=C\C/C=C\C/C=C\C/C=C\C/C=C\C/C=C\CCC(=O)Nc1ccn([C@@H]2O[C@H](CO)[C@@H](O)C2(F)F)c(=O)n1 [DHA-dFdC, 4-(N)-docosahexaenoyl 2′, 2′-difluorodeoxycytidine] |  | ~ 25 μg/mL | 1810 nM | ~ 14 h | 2150 nM | 4 days | vascular collapse and necrotic areas |
